Converted amounts (≈) assume the structure as drawn.
Legend:
Staphylococcus aureus [1] = test: Antibacterial activity against methicillin-resistant Staphylococcus aureus DSM 11822 after 18 hrs; type: functional; conditions: DSM 11822, 18 h
Summary of the method: (§1)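 Broth microdilution MIC. Gram-negatives grown overnight at 37 °C in Müller-Hinton broth + 1% glucose, pH 7.2; Gram-positives in trypticase soy broth with yeast extract, pH 7.2. Inoculum 5×10^5 cfu/mL final. Serial dilutions from 100 µM down to 0.2 µM, DMSO ≤1%. 18 h at 37 °C, moist; OD600. MIC = lowest concentration completely suppressing growth.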

Acinetobacter baumannii = test: Antibacterial activity against Acinetobacter baumannii DSM 30007 after 18 hrs; type: functional; conditions: DSM 30007, 18 h; summary of the method: as §1
[2] = Cytotoxicity against human FS4-LTM cells assessed as reduction in cell viability after 24 hrs by WST1 assay; type: cell-based; conditions: for IC50: Homo sapiens, FS4-LTM, 24 h; for IC90 at 24 h: human, FS4-LTM cells
Summary of the method: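 FS4-LTM conditionally immortalized human fibroblasts, kept without doxycycline for primary-like behaviour, in DMEM + 5% FBS. Exposed to serially diluted compound for 24 h. WST-1 added, plates incubated at 37 °C, absorbance read at 450 nm (reference 600 nm). Viability given as % of controls set to 100%.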

Enterococcus faecium = test: Antibacterial activity against Enterococcus faecium DSM 20477 after 18 hrs; type: functional; conditions: DSM 20477, 18 h; summary of the method: as §1
Staphylococcus aureus [3] = test: Antibacterial activity against methicillin-resistant Staphylococcus aureus RKI 11-02670 after 18 hrs; type: functional; conditions: RKI 11-02670, 18 h; summary of the method: as §1
[4] = (§2) Cytotoxicity against human MCF7 cells assessed as reduction in cell viability after 5 days by WST1 assay; type: cell-based; conditions: human, MCF7 cells
Summary of the method: (§3)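 MCF-7 cells, 3000 per well, in RPMI + 5% FBS, 0.5% NEAA, 0.5% GlutaMAX and insulin 5 µg/mL. Exposed to serially diluted compound for 5 days. WST-1 incubation 2 h at 37 °C, absorbance read at 450 nm (reference 600 nm). Viability given as % of controls.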

MCF7 = test: as §2; type: cell-based; conditions: Homo sapiens, MCF7, 120 h; summary of the method: as §3
Escherichia coli = test: Growth inhibition of Escherichia coli DSM 1116 at 100 uM after 18 hrs relative to control; type: functional; conditions: DSM 1116, 18 h, read-out: GI
Summary of the method: (§4)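 Gram-negative culture grown overnight at 37 °C in Müller-Hinton broth + 1% glucose, pH 7.2, then tested at 5×10^5 cfu/mL final. Compound at 100 µM from DMSO stock, DMSO ≤1%. Incubated 18 h at 37 °C under moist conditions. OD600 read; value reported as % growth inhibition.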

[5] = test system: Mycobacterium tuberculosis; test: Antimycobacterial activity against Mycobacterium tuberculosis H37Rv after 7 days by REMA; type: functional; conditions: 168 h
Summary of the method: (§5)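 REMA. 3-week H37Rv culture (2nd generation on Löwenstein–Jensen) vortexed with glass beads, set to 1.0 McFarland in 7H9, diluted 20-fold in 7H9 + OADC. 2-fold dilutions, final 1.6–400 µg/mL, 200 µL wells. 7 days at 35 °C, then resazurin 18 h. Fluorescence ex 520/em 590. MIC where signal plateaued or matched the 1% population control (t test).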

Pseudomonas aeruginosa = test: Growth inhibition of Pseudomonas aeruginosa PA7 DSM 24068 at 100 uM after 18 hrs relative to control; type: functional; conditions: PA7 DSM 24068, 18 h, read-out: GI; summary of the method: as §4
L929 = test: (§6) Cytotoxicity against mouse L929 cells assessed as reduction in cell viability after 5 days by WST1 assay; type: cell-based; conditions: Mus musculus, L929, 120 h
Summary of the method: (§7)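 KB-3-1 or L929 cells, 1500 per well, in DMEM + 5% FBS. Exposed to serially diluted compound for 5 days. WST-1 added, plates incubated at 37 °C (20 min for KB-3-1), absorbance read at 450 nm (reference 600 nm). Viability given as % of controls.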

[6] = as §6; type: cell-based; conditions: mouse, L929 cells; summary of the method: as §7
Klebsiella pneumoniae = test: Antibacterial activity against Klebsiella pneumoniae DSM 11678 after 18 hrs; type: functional; conditions: DSM 11678, 18 h; summary of the method: as §1
KB 3-1 = test: (§8) Cytotoxicity against human KB-3-1 cells assessed as reduction in cell viability after 5 days by WST1 assay; type: cell-based; conditions: Homo sapiens, KB 3-1, 120 h; summary of the method: as §7
[7] = as §8; type: cell-based; conditions: human, KB-3-1 cells; summary of the method: as §7
[8] = test system: Mycobacterium tuberculosis; test: Antimycobacterial activity against Mycobacterium tuberculosis H37Rv after 7 days by microbroth dilution method; type: functional; conditions: 168 h; summary of the method: as §5
Staphylococcus aureus [9] = test: Antibacterial activity against Staphylococcus aureus MLS16 MTCC 2940 after 24 hrs by well diffusion method; type: functional; conditions: MLS16 MTCC 2940, 24 h
Bacillus subtilis = test: Antibacterial activity against Bacillus subtilis MTCC 121 after 24 hrs by well diffusion method; type: functional; conditions: MTCC 121, 24 h

SMILES	MIC (Staphylococcus aureus [1]) [µM]	MIC (Acinetobacter baumannii) [µM]	IC50 [2] [µM]	IC90 at 24 h [2] [µM]	MIC (Enterococcus faecium) [µM]	EC50 (Staphylococcus aureus [3]) [µM]	MIC (Staphylococcus aureus [3]) [µM]	IC90 at 120 h [4] [µM]	IC50 (MCF7) [µM]	inhibition of growth at 100 µM (Escherichia coli) [%]	MIC [5] [µM]	inhibition of growth at 100 µM (Pseudomonas aeruginosa) [%]	IC50 (L929) [µM]	IC90 at 120 h [6] [µM]	MIC (Klebsiella pneumoniae) [µM]	IC50 (KB 3-1) [µM]	IC90 at 120 h [7] [µM]	MIC [8] [µg/mL]	MIC (Staphylococcus aureus [9]) [µg/mL]	MIC (Bacillus subtilis) [µg/mL]
CC1(C(=O)NC2CCCCC2)CSCC(=O)N1/N=C/c1ccc([N+](=O)[O-])o1 (centres undefined)	100 (≈ 39.4 µg/mL)	> 100	8.7 to 100	≥ 100	> 100	55	100 (≈ 39.4 µg/mL)	> 100	8.7	84	32 (≈ 12.6 µg/mL)	91	50	> 100	> 100	16	100	–	–	–
CC1(C(=O)NC2CCCCC2)CCCC(=O)N1/N=C/c1ccc([N+](=O)[O-])o1 (centres undefined)	100 (≈ 37.6 µg/mL)	> 100	19.3 to 100	≥ 100	> 100	70	100 (≈ 37.6 µg/mL)	100	19	81	33 (≈ 12.4 µg/mL)	88	50 to 50.2	> 100	> 100	61	100	–	–	–
O=[N+]([O-])c1ccc(C2=NOC(c3ccc(N4CCC(Oc5ccc(OC(F)(F)F)cc5)CC4)c(F)c3)C2)o1 (centres undefined)	–	–	–	–	–	–	–	–	–	–	–	–	–	–	–	–	–	0.001 (≈ 0.00187 µM)	–	–
CC(C)(C)NC(=O)C1(C)CCC(=O)N1/N=C/c1ccc([N+](=O)[O-])o1 (centres undefined)	> 100	–	–	–	> 100	91	> 100	–	–	86	> 100	92	–	–	–	–	–	–	–	–
CC1(C(=O)NCc2ccccc2)CCCC(=O)N1/N=C/c1ccc([N+](=O)[O-])o1 (centres undefined)	100 (≈ 38.4 µg/mL)	–	–	–	> 100	75	100 (≈ 38.4 µg/mL)	–	–	87	65 (≈ 25 µg/mL)	85	–	–	–	–	–	–	–	–
CC1(C(=O)NC2CCCCC2)CN(S(=O)(=O)c2ccccc2[N+](=O)[O-])CC(=O)N1/N=C/c1ccc([N+](=O)[O-])o1 (centres undefined)	100 (≈ 56.3 µg/mL)	> 100	12 to 100	> 100	> 100	75	100 (≈ 56.3 µg/mL)	> 100	12	88	22 (≈ 12.4 µg/mL)	85	22.9 to 100	> 100	> 100	26.7 to 27	> 100	–	–	–
CC1(C(=O)NCc2ccc(Cl)cc2)CCC(=O)N1/N=C/c1ccc([N+](=O)[O-])o1 (centres undefined)	> 100	–	–	–	> 100	> 100	> 100	–	–	82	> 100	89	–	–	–	–	–	–	–	–
O=C(NCc1cn(-c2ccccc2)nn1)c1ccc([N+](=O)[O-])o1	–	–	–	–	–	–	–	–	–	–	–	–	–	–	–	–	–	–	1.9 (≈ 6.06 µM)	7.8 (≈ 24.9 µM)
CC(C)(C)NC(=O)C1(C)CCCC(=O)N1/N=C/c1ccc([N+](=O)[O-])o1 (centres undefined)	100 (≈ 35 µg/mL)	–	–	–	> 100	76	100 (≈ 35 µg/mL)	–	–	83	71 (≈ 24.9 µg/mL)	85	–	–	–	–	–	–	–	–
CC1(C(=O)NCc2ccccc2)CCC(=O)N1/N=C/c1ccc([N+](=O)[O-])o1 (centres undefined)	95 (≈ 35.2 µg/mL)	–	–	–	> 100	67	95 (≈ 35.2 µg/mL)	–	–	85	> 100	90	–	–	–	–	–	–	–	–

— ChEMBL document CHEMBL3992553, “New nitrofurans amenable by isocyanide multicomponent chemistry are active against multidrug-resistant and poly-resistant Mycobacterium tuberculosis” (Bioorg Med Chem, 2017)
